From ChEMBL document CHEMBL4043283, “Discovery and Preclinical Development of IIIM-290, an Orally Active Potent Cyclin-Dependent Kinase Inhibitor” (J Med Chem, 2018)
pIC50: −log10 of the molar value. Activity calls are given as the source filed them. No cut-off for these calls is given here.

Legend:
CDK2/Cyclin O = CDK2/Cyclin O (Homo sapiens, UniProt P22674+P24941); test: Inhibition of CDK2/cyclin O (unknown origin) after 30 mins in presence of [33P]-gamma-ATP by filter binding assay; assay type: protein-complex assay
Mus musculus = test: Toxicity in CD1 nude mouse xenografted with human MOLT4 cells assessed as change in body weight at 25 to 75 mg/kg, po qd administered on day 10 to 25 post tumor inoculation; assay type: organism-based; details: in vivo
[1] = AUC in Sprague-Dawley rat at 10 mg/kg, po by LC-MS/MS analysis; assay type: ADME, organism-based; details: in vivo
[2] = Growth inhibition of mouse adenocarcinoma cells after 48 hrs by MTT assay; assay type: functional; details: Adenocarcinoma cell
[3] = biological target: Cyclin-dependent kinase 7/ cyclin H (Homo sapiens, UniProt P50613); test: Inhibition of CDK7/cyclin H (unknown origin) after 30 mins in presence of [33P]-gamma-ATP by filter binding assay; assay type: protein-complex assay
[4] = Pancreas to plasma partition coefficient, Kp of the compound in Sprague-Dawley rat at 30 mg/kg, po measured at 8 hrs; assay type: ADME, organism-based; details: pancreas and plasma
MOLT-4 [5] = test: Antitumor activity against human MOLT4 cells xenografted in CD1 nude mouse assessed as tumor growth inhibition at 25 mg/kg, po qd administered on day 10 to 25 post tumor inoculation; assay type: functional, organism-based
[6] = n-octanol-PBS distribution co-efficient, log D of compound at pH 7.4 by shake flask method; assay type: physicochemical
[7] = test system: Tyrosine-protein kinase ABL1 (Homo sapiens), P00519 [H396P]; test: Inhibition of partial length human ABL1 H396P mutant expressed in mammalian expression system at 0.5 uM by KINOMEscan method relative to control
Method in brief: (§1)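 Competition binding screen (KINOMEscan) at 0.5 μM; primary binding read out as % of control, lower values indicating stronger interaction.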

DU-145 = test: Growth inhibition of human DU145 cells after 48 hrs by MTT assay; assay type: functional; details: DU-145, 48 h
Method in brief: (§2)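 Cancer cell lines sourced from the National Cancer Institute (USA). Cells kept in appropriate growth medium at 37 °C, 95% humidity, 5% CO2. Antiproliferation read by tetrazolium (MTT) assay. GI50 values were determined only for compounds selected after an initial single-concentration screen.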

[8] = Ratio of Cmax in BALB/c mouse at 30 mg/kg, po to GI50 for human HL60 cells
[9] = biological target: Dual specificity mitogen-activated protein kinase kinase 5 (Homo sapiens) (UniProt Q13163); test: Inhibition of partial length wild type human MEK5 expressed in mammalian expression system at 0.5 uM by KINOMEscan method relative to control; method in brief: as §1
[10] = Protein binding in dog plasma at 3 uM after 5 hrs by equilibrium dialysis method; assay type: ADME, cell-free, Canis lupus familiaris; details: read-out: PPB (converted)
MDA-MB-231 = test: Growth inhibition of human MDA-MB-231 cells after 48 hrs by MTT assay; assay type: functional; details: MDA-MB-231, 48 h; method in brief: as §2
[11] = Intrinsic clearance in dog hepatocytes assessed per million cells at 3 uM after 180 mins by LC-MS/MS analysis; assay type: ADME, cell-based, Canis lupus familiaris, Hepatocyte; details: read-out: CLH
Method in brief: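 Intrinsic clearance obtained from substrate disappearance over time, reported per mg protein (microsomes, S9) or per 10^6 cells (hepatocytes).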

[12] = Tmax in BALB/c mouse at 30 mg/kg, po by LC-MS/MS analysis; assay type: ADME, organism-based; details: in vivo
[13] = test system: Tyrosine-protein kinase ABL1 (Homo sapiens), P00519 [E255K]; test: Inhibition of phosphorylated partial length human ABL1 E255K mutant expressed in mammalian expression system at 0.5 uM by KINOMEscan method relative to control; method in brief: as §1
MOLT-4 [14] = test: Antitumor activity against human MOLT4 cells xenografted in CD1 nude mouse assessed as tumor growth inhibition at 50 mg/kg, po qd administered on day 10 to 25 post tumor inoculation relative to control; assay type: functional; details: MOLT-4, po, 240 h, read-out: TGI
Ehrlich = test: Antitumor activity against Swiss mouse EAC allografted in Swiss albino mouse assessed as tumor growth inhibition at 70 mg/kg, po administered for 9 day measured on day 13 relative to control; assay type: functional; details: read-out: TGI
[15] = Growth inhibition of human FR2 cells after 48 hrs by MTT assay; assay type: cell-based
Method in brief: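 fR2 is a normal epithelial line of ECACC type. Cells were grown in appropriate medium at 37 °C, 95% humidity, 5% CO2. Antiproliferative effect measured by MTT assay, with GI50 values derived from concentration-response testing.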

[16] = Intrinsic clearance in rat hepatocytes assessed per million cells at 3 uM after 180 mins by LC-MS/MS analysis; assay type: ADME, cell-based, Hepatocyte; details: read-out: CLH
[17] = Half life in rat liver S9 fraction preincubated for 5 mins followed by NADPH addition measured after 30 mins by LC-MS/MS analysis; assay type: ADME, tissue-based
Method in brief: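 Parent loss followed over time to give half-life, with NADPH as cofactor for microsomal phase I metabolism.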

[18] = Half life in BALB/c mouse at 30 mg/kg, po by LC-MS/MS analysis; assay type: ADME, organism-based; details: in vivo
[19] = Cmax in BALB/c mouse at 30 mg/kg, po by LC-MS/MS analysis; assay type: ADME, organism-based; set-up: dose 30 mg/kg, route oral; details: in vivo
[20] = AUC (0 to infinity) in BALB/c mouse at 1 mg/kg, iv by LC-MS/MS analysis; assay type: ADME, organism-based; set-up: dose 1 mg/kg, route intravenous, time infinity; details: in vivo
Salmonella typhimurium [21] = test: Mutagenicity in Salmonella typhimurium TA102 at 50 ug/plate in absence of liver S9 fraction by Ames test; assay type: toxicity; details: salmonella enterica subsp. enterica serovar typhimurium
Salmonella typhimurium [22] = test: Mutagenicity in Salmonella typhimurium TA1537 at 50 ug/plate in presence of liver S9 fraction by Ames test; assay type: toxicity; details: salmonella enterica subsp. enterica serovar typhimurium
[23] = Tmax in BALB/c mouse at 3 mg/kg, po by LC-MS/MS analysis; assay type: ADME, organism-based; details: in vivo
CDK1/Cyclin A = CDK1/Cyclin A (Homo sapiens, UniProt P06493); test: Inhibition of CDK1/cyclin A (unknown origin) after 30 mins in presence of [33P]-gamma-ATP by filter binding assay; assay type: protein-complex assay
786-0 = test: Growth inhibition of human 786-0 cells after 48 hrs by MTT assay; assay type: functional; details: 786-0, 48 h; method in brief: as §2
[24] = test system: Mast/stem cell growth factor receptor Kit (Homo sapiens), P10721 [A829P]; test: Inhibition of partial length human KIT A829P mutant expressed in mammalian expression system at 0.5 uM by KINOMEscan method relative to control; method in brief: as §1
MIA PaCa-2 = test: Induction of apoptosis in human MIAPaCa2 cells assessed as PARP cleavage by Western blot method; assay type: functional, cell-based
Method in brief: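 Lysate protein quantified against a BSA standard; 70 μg resolved by SDS-PAGE, transferred to PVDF overnight at 4 °C, 30 V; blocked 1 h in 5% nonfat milk/TBST; primary antibodies 2–4 h, HRP anti-mouse secondary 1 h; ECL detection on X-ray film.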

CYP3A4 = CYP3A4 (Homo sapiens, UniProt P08684); test: Inhibition of human CYP3A4 at 2 uM using fluorogenic substrate after 30 mins by fluorometric method relative to control; assay type: ADME; details: probe fluorogenic substrate
COLO 205 = test: Growth inhibition of human COLO205 cells after 48 hrs by MTT assay; assay type: functional; details: COLO 205, 48 h; method in brief: as §2
OVCAR-5 = test: Growth inhibition of human OVCAR5 cells after 48 hrs by MTT assay; assay type: functional; details: OVCAR-5, 48 h; method in brief: as §2

Chain of Mast/stem cell growth factor receptor Kit (Homo sapiens), P10721 [A829P] (P10721 whole entry A829P): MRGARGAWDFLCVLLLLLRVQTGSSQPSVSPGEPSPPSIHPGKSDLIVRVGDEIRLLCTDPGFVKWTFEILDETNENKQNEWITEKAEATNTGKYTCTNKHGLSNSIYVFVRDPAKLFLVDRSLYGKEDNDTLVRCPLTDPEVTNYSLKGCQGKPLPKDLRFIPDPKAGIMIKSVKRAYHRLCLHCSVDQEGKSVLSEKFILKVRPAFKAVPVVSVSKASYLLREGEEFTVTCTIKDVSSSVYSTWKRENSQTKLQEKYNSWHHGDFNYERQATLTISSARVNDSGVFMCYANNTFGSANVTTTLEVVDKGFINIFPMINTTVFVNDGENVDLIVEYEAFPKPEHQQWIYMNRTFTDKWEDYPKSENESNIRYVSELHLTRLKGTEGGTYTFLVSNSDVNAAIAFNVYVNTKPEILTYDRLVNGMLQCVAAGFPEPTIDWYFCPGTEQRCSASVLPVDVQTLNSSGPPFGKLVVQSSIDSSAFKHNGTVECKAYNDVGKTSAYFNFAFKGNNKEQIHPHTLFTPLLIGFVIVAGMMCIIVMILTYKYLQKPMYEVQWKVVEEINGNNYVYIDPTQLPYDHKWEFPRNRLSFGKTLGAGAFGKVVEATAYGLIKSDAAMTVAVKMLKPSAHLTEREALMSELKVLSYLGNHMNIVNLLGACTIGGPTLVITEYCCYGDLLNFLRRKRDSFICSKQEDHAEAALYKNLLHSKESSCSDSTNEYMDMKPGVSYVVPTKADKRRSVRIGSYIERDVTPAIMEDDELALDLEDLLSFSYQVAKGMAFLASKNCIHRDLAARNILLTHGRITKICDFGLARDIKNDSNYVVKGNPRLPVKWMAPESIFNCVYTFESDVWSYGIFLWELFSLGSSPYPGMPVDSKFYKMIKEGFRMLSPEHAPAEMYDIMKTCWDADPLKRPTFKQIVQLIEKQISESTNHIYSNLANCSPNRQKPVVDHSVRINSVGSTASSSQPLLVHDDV
Chain of CDK1/Cyclin A (P06493 whole entry): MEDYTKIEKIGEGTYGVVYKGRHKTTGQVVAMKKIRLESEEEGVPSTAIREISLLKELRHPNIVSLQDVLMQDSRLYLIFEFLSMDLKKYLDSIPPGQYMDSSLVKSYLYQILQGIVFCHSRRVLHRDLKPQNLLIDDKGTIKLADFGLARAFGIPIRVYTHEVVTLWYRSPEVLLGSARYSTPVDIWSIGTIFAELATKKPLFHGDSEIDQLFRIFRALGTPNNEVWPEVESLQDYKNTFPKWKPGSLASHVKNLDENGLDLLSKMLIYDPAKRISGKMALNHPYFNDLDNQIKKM
Chain of CDK1/Cyclin A (P20248 whole entry, further chain): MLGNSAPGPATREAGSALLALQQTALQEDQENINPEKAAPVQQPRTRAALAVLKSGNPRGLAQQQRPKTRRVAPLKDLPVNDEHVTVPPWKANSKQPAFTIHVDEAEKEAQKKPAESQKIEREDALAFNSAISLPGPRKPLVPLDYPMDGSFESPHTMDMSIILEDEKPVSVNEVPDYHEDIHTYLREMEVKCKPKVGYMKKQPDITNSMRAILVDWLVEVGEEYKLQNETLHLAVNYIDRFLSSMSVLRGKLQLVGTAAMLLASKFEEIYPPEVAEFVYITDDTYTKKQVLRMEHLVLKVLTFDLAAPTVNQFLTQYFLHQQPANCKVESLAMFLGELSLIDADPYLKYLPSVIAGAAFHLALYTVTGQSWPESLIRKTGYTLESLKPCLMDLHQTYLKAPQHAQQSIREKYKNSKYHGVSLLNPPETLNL
Chain of Cyclin-dependent kinase 7/ cyclin H (P51946 whole entry): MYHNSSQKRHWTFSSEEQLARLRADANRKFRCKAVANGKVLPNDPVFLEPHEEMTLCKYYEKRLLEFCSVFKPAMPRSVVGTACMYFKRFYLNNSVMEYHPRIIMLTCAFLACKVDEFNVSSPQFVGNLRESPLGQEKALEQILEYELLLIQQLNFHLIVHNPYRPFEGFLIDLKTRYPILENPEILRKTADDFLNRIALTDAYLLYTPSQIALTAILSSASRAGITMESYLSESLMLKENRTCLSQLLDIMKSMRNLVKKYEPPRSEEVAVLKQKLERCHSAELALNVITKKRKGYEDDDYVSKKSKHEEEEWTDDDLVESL
Chain of Cyclin-dependent kinase 7/ cyclin H (P50613 whole entry): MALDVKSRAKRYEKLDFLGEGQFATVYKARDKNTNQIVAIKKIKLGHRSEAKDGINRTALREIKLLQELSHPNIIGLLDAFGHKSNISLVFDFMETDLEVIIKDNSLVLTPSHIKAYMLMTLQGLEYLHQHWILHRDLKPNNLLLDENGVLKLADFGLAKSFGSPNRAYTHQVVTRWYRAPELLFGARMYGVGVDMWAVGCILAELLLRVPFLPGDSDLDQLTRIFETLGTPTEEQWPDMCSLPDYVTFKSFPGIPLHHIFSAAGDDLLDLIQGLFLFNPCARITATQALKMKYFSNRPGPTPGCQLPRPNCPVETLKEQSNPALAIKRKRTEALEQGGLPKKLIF
Chain of Dual specificity mitogen-activated protein kinase kinase 5 (Homo sapiens) (Q13163 whole entry): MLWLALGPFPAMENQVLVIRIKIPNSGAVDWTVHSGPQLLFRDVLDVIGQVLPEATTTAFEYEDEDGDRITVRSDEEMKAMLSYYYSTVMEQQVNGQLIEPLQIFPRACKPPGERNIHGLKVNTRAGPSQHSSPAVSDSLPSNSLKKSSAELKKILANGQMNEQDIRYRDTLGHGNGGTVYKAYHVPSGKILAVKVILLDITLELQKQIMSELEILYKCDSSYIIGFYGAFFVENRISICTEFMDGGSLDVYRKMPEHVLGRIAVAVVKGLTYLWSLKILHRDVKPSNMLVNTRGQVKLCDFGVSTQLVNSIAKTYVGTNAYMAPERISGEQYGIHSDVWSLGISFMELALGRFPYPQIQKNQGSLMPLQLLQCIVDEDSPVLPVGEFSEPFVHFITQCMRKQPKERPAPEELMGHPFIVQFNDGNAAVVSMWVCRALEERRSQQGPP
Chain of CYP3A4 (P08684 whole entry): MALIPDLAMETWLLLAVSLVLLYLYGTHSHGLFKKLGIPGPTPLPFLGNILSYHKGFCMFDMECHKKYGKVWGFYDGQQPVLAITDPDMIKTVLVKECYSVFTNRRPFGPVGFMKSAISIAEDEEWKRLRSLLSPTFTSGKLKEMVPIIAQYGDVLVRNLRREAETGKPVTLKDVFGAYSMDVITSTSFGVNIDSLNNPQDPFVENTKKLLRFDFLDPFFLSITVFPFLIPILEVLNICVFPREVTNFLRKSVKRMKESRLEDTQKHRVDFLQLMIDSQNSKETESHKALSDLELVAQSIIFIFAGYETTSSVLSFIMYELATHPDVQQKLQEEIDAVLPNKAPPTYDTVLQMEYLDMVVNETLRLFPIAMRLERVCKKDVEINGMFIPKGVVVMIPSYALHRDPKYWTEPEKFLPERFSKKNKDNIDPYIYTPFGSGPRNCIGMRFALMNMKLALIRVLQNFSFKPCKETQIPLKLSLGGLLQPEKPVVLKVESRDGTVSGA

## CN1CC[C@H](c2c(O)cc(O)c3c(=O)cc(/C=C/c4c(Cl)cccc4Cl)oc23)[C@H](O)C1
CDK2/Cyclin O
  pIC50: 6.86
Mus musculus
  Activity: Non-Toxic
[1]
  AUC: 5.68 µM·h
[2]
  GI50: 1.2 µM
[3]
  pIC50: 6.15
[4]
  Kp at 8 h: 10.5
MOLT-4 [5]
  TGI: inactive
[6]
  logD: 1.65
[7]
  inhibition: > 98%
DU-145
  GI50: 5 µM
[8]
  Ratio: 4
[9]
  inhibition: > 98%
[10]
  fraction unbound at 5 h, 3 µM: 0.05
MDA-MB-231
  GI50: 4 µM
[11]
  hepatocyte CLint at 3 µM: 12.3 µL/min/1e6 cells
[12]
  Tmax: 32.4 min
[13]
  inhibition: > 98%
MOLT-4 [14]
  inhibition in vivo at 50 mg/kg: 40 to 52%
Ehrlich
  inhibition in vivo at 70 mg/kg: 31%
[15]
  GI50 at 48 h: 19 µM
[16]
  hepatocyte CLint at 3 µM: 9.2 µL/min/1e6 cells
[17]
  half-life: 31 min
[18]
  half-life: 217 min
[19]
  Cmax: 4.11 µM
[20]
  AUC(0-inf): 0.653 µM·h
Salmonella typhimurium [21]
  Activity: Non-Toxic
Salmonella typhimurium [22]
  Activity: Non-Toxic
[23]
  Tmax: 22.2 min
CDK1/Cyclin A
  pIC50: 8.31
786-0
  GI50: 6 µM
[24]
  inhibition: > 98%
MIA PaCa-2
  Activity: Dose-dependent effect
CYP3A4
  inhibition at 0.5 h, 2 µM: 40%
COLO 205
  GI50: 7 µM
OVCAR-5
  GI50: 7 µM
